Experimental data collected from several papers.
Each line is one published result; the experiments were not run side by side.

SMILES | test | test system | conditions | measurement | result
CCCCC(=O)OCOC(=O)C1CC(C)(C)N([O])C1(C)C (stereo not drawn) | chemical stability | bovine, serum |  | half-life | 0.817 h
CC(C)(O)c1ccccc1-c1ccc2[nH]c(/C=C/c3ccc(C(F)(F)F)cc3)nc2c1 |  | male human, plasma | oral, 5 mg, single dose, fasted, healthy volunteers | half-life | 29.9 h
Cn1cc(-c2ccc(S(=O)(=O)[C@@H]3C[C@@H](C(=O)NC4(C#N)CC4)N(C(=O)C4(C(F)(F)F)CC4)C3)c(C(F)(F)F)c2)cn1 |  | human, plasma | oral, 100 mg, single dose, fasted, healthy volunteers | half-life | 13.1 h
CC(C)(C)c1ccc(O)c(CN(Cc2cc(C(C)(C)C)ccc2O)C2CCC(NC(N)=O)CC2)c1 (stereo not drawn) |  | male C57BL/6 mouse, plasma | oral, 10 mg/kg, single dose | Vd | 2.79 L
CC(C)n1cc(C#N)c2cc(-n3cc(C(=O)O)cn3)ccc21 |  | human, plasma | oral, 25 mg, single dose, fasted, healthy volunteers | half-life | 8.1 h
COc1ccc([C@@H]2CN(C(=O)[C@@H](O)CO)C[C@@]2(C)[C@@H](C)O)cc1OC1CN(c2ccc(C)cn2)C1 |  | human, plasma | oral, 30 mg, single dose, healthy volunteers | half-life | 12.3 h
CCn1c2ccccc2c2cc(-n3nncc3-c3ccccc3)ccc21 |  | female BALB/c mouse, plasma | intraperitoneal, 10 mg/kg, single dose | Vd/F | ~0.4 L
CC[C@H](C)[C@H](NC(=O)[C@H](CCC(=O)O)NC(=O)[C@H](CO)NC(=O)[C@@H](NC(=O)[C@@H](N)CO)C(C)C)C(=O)N[C@@H](CCC(N)=O)C(=O)N[C@@H](CC(C)C)C(=O)N[C@@H](CCSC)C(=O)N[C@@H](Cc1cnc[nH]1)C(=O)N[C@@H](CC(N)=O)C(=O)N[C@@H](CC(C)C)C(=O)NCC(=O)N[C@@H](CCCCN)C(=O)N[C@@H](Cc1cnc[nH]1)C(=O)N[C@@H](CC(C)C)C(=O)N[C@@H](CC(N)=O)C(=O)N[C@@H](CO)C(=O)N[C@@H](CCSC)C(=O)N[C@@H](CCC(=O)O)C(=O)N[C@@H](CCCN=C(N)N)C(=O)N[C@H](C(=O)N[C@@H](CCC(=O)O)C(=O)N[C@@H](Cc1c[nH]c2ccccc12)C(=O)N[C@@H](CC(C)C)C(=O)N[C@@H](CCCN=C(N)N)C(=O)N[C@@H](CCCCN)C(=O)N[C@@H](CCCCN)C(=O)N[C@@H](CC(C)C)C(=O)N[C@@H](CCC(N)=O)C(=O)N[C@@H](CC(=O)O)C(=O)N[C@H](C(=O)N[C@@H](Cc1cnc[nH]1)C(=O)N[C@@H](CC(N)=O)C(=O)N[C@@H](Cc1ccccc1)C(=O)O)C(C)C)C(C)C | chemical stability, HPLC | aqueous buffer | 0.5 mg/mL, 5 min, pH 6.5 | compound remaining | 100%
CC[C@H](C)[C@@H]1NC(=O)[C@@](C)(NC(=O)[C@H](CCCNC(=N)N)NC(=O)[C@H](CC(C)C)NC(=O)[C@@H](NC(=O)[C@H](CCC(N)=O)NC(=O)[C@H](CC(C)C)NC(C)=O)[C@@H](C)O)CCCC=CCCC[C@@](C)(C(=O)N[C@@H](CC(C)C)C(=O)N[C@@H](Cc2ccc3ccccc3c2)C(N)=O)NC(=O)[C@H](CCCNC(=N)N)NC(=O)[C@H](CCC(N)=O)NC1=O |  | male BALB/c mouse, plasma | intravenous, 15 mg/kg | Vd | 0.0946 L/kg
CC(=O)N[C@@H](Cc1ccccc1)C(=O)N[C@@H](Cc1ccccc1)C(=O)N[C@@H](C)C(=O)N[C@@H](CC(C)C)C(=O)NCC(=O)N[C@@H](CC(C)C)C(=O)N[C@@H](C)C(=O)NCC(=O)N[C@@H](CC(=O)O)C(=O)N[C@@H](CC(=O)O)C(=O)O | chemical stability | human, plasma | 1 mM, pH 7.4 | half-life | 8.64 h
COCCOc1cnc2ccn([C@H](C)c3nnc4c(F)cc(-c5cnn(C)c5)cn34)c(=O)c2c1 |  | human, plasma | oral, 400 mg, multiple doses, once daily, patients | half-life | 7.7 h
CO[C@@H]1[C@H](OC(=O)N2CC(CCN3CCOCC3)C2)CC[C@]2(CO2)[C@H]1[C@@]1(C)O[C@@H]1CC=C(C)C |  | human, plasma | subcutaneous, 2.4 mg, single dose, healthy volunteers | half-life | 0.69 h
